Experimental data reported in ChEMBL document CHEMBL3808334, “Synthesis and in vitro evaluation of novel triazine analogues as anticancer agents and their interaction studies with bovine serum albumin” (Eur J Med Chem, 2016).

What was measured:
[1] = Growth inhibition of human HCT116 cells assessed as cell growth at 10^-6 M incubated for 48 hrs by sulforhodamine B assay; type: functional; conditions: HCT-116, 48 h, read-out: Activity
Outline: (§1)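 Cells seeded at 5,000–40,000/well according to doubling time and preincubated 24 h at 37 °C, 5% CO2. Time-zero plates were TCA-fixed. DMSO concentrate was diluted in medium with 50 µg/ml gentamicin to give five concentrations (10-fold or ½ log steps), then exposed 48 h. Cells were TCA-fixed, stained with 0.4% SRB and read at 515 nm. Percent growth was taken against time-zero and control; GI50, TGI and LC50 derived.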

[2] = system: SK-MEL-5; assay: Growth inhibition of human SK-MEL-5 cells assessed as cell growth at 10^-7 M incubated for 48 hrs by sulforhodamine B assay; type: functional; conditions: SK-MEL-5, 48 h, read-out: Activity
[3] = system: NCI-H23; assay: Growth inhibition of human NCI-H23 cells assessed as cell growth at 10 uM incubated for 48 hrs by sulforhodamine B assay; type: functional; conditions: NCI-H23, 48 h, read-out: Activity
[4] = system: K562; assay: Growth inhibition of human K562 cells assessed as cell growth at 10^-4 M incubated for 48 hrs by sulforhodamine B assay; type: functional; conditions: K562, 48 h, read-out: Activity
[5] = system: NCI-H522; assay: Growth inhibition of human NCI-H522 cells assessed as cell growth at 10^-5 M incubated for 48 hrs by sulforhodamine B assay; type: functional; conditions: NCI-H522, 48 h, read-out: Activity
[6] = system: SK-MEL-2; assay: Growth inhibition of human SK-MEL-2 cells assessed as cell growth at 10^-8 M incubated for 48 hrs by sulforhodamine B assay; type: functional; conditions: SK-MEL-2, 48 h, read-out: Activity
[7] = system: NCI-H460; assay: Growth inhibition of human NCI-H460 cells assessed as cell growth at 10^-7 M incubated for 48 hrs by sulforhodamine B assay; type: functional; conditions: NCI-H460, 48 h, read-out: Activity
[8] = Growth inhibition of human Caki1 cells assessed as cell growth at 10 uM incubated for 48 hrs by sulforhodamine B assay; type: functional; conditions: CAKI-1, 48 h, read-out: Activity
Outline: (§2)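 Primary screen at one dose (10 µM) across 60 human cancer cell lines. Readout was growth percent relative to untreated control and time-zero.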

[9] = Growth inhibition of human SF539 cells assessed as cell growth at 10 uM incubated for 48 hrs by sulforhodamine B assay; type: functional; conditions: SF-539, 48 h, read-out: Activity
[10] = target: Albumin (Bos taurus, UniProt P02769); assay: Binding affinity to bovine serum albumin assessed as isoemissive point up to 20 uM by fluorescence spectroscopic analysis relative to control; type: ADME; conditions: cattle, isolated protein
Outline: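 Fluorescence titration of 10 µM BSA in 0.1 M phosphate buffer pH 7.4 with compound at 0–20 µM, diluted from DMSO stocks. Excitation 280 nm, slit 10 nm, 1 cm quartz cell, 300 K. Changes in the 350 nm Trp emission, new bands near 370–373 nm and isoemissive points are read against BSA alone.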

[11] = system: MDA-MB-231; assay: Growth inhibition of human MDA-MB-231 cells assessed as cell growth at 10^-5 M incubated for 48 hrs by sulforhodamine B assay; type: functional; conditions: MDA-MB-231, 48 h, read-out: Activity
[12] = system: 786-0; assay: Growth inhibition of human 786-0 cells assessed as cell growth at 10^-8 M incubated for 48 hrs by sulforhodamine B assay; type: functional; conditions: 786-0, 48 h, read-out: Activity
Outline: (§3)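 Five-dose assay: five concentrations from 10-fold or ½-log serial dilutions. Cells are plated at 5,000–40,000 per well according to doubling time, grown 24 h, then exposed 48 h at 37 °C, 5% CO₂. Fixed with cold 50% TCA (final addition) for 60 min at 4 °C and stained with 0.4% SRB in 1% acetic acid. Bound dye is solubilized in 10 mM Tris base and read at 515 nm. GI₅₀ is where [(Ti−Tz)/(C−Tz)]×100 = 50, with a time-zero plate as Tz.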

[13] = Growth inhibition of human SNB75 cells assessed as cell growth at 10^-5 M incubated for 48 hrs by sulforhodamine B assay; type: functional; conditions: SNB-75, 48 h, read-out: Activity
[14] = Growth inhibition of human TK10 cells assessed as cell growth at 10^-4 M incubated for 48 hrs by sulforhodamine B assay; type: functional; conditions: TK-10, 48 h, read-out: Activity
[15] = system: CCRF-CEM; assay: Growth inhibition of human CCRF-CEM cells assessed as cell growth at 10^-5 M incubated for 48 hrs by sulforhodamine B assay; type: functional; conditions: read-out: Activity
Outline: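 Leukemia line in the five-dose format: five concentrations from 10-fold or ½-log serial dilutions. Plated at 5,000–40,000 cells per well, preincubated 24 h, then compound added for 48 h at 37 °C, 5% CO₂. Sulforhodamine B absorbance read at 515 nm. Growth is computed against time-zero (Tz) and control (C) readings; GI₅₀ is where [(Ti−Tz)/(C−Tz)]×100 = 50.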

[16] = system: MCF7; assay: Growth inhibition of human MCF7 cells assessed as cell growth at 10^-6 M incubated for 48 hrs by sulforhodamine B assay; type: functional; conditions: MCF7, 48 h, read-out: Activity
[17] = Growth inhibition of human Caki1 cells assessed as cell growth at 10^-6 M incubated for 48 hrs by sulforhodamine B assay; type: functional; conditions: CAKI-1, 48 h, read-out: Activity; outline: as §1
[18] = Growth inhibition of human MOLT4 cells assessed as cell growth at 10^-8 M incubated for 48 hrs by sulforhodamine B assay; type: functional; conditions: MOLT-4, 48 h, read-out: Activity
[19] = Growth inhibition of human HOP62 cells assessed as cell growth at 10 uM incubated for 48 hrs by sulforhodamine B assay; type: functional; conditions: HOP-62, 48 h, read-out: Activity
[20] = Growth inhibition of human OVCAR4 cells assessed as cell growth at 10^-8 M incubated for 48 hrs by sulforhodamine B assay; type: functional; conditions: OVCAR-4, 48 h, read-out: Activity
[21] = Growth inhibition of human SF295 cells assessed as cell growth at 10 uM incubated for 48 hrs by sulforhodamine B assay; type: functional; conditions: SF-295, 48 h, read-out: Activity
[22] = system: SN12C; assay: Growth inhibition of human SN12C cells assessed as cell growth at 10^-5 M incubated for 48 hrs by sulforhodamine B assay; type: functional; conditions: read-out: Activity
[23] = system: SK-MEL-5; assay: Growth inhibition of human SK-MEL-5 cells assessed as cell growth at 10^-6 M incubated for 48 hrs by sulforhodamine B assay; type: functional; conditions: SK-MEL-5, 48 h, read-out: Activity
[24] = system: 786-0; assay: Growth inhibition of human 786-0 cells assessed as cell growth at 10^-7 M incubated for 48 hrs by sulforhodamine B assay; type: functional; conditions: 786-0, 48 h, read-out: Activity; outline: as §3
[25] = system: U-251; assay: Growth inhibition of human U251 cells assessed as cell growth at 10^-4 M incubated for 48 hrs by sulforhodamine B assay; type: functional; conditions: U-251, 48 h, read-out: Activity
[26] = Growth inhibition of human HCT116 cells assessed as cell growth at 10 uM incubated for 48 hrs by sulforhodamine B assay; type: functional; conditions: HCT-116, 48 h, read-out: Activity; outline: as §2
[27] = system: A549; assay: Growth inhibition of human A549/ATCC cells assessed as cell growth at 10^-5 M incubated for 48 hrs by sulforhodamine B assay; type: functional; conditions: A549, 48 h, read-out: Activity; outline: as §3

Chain of Albumin (P02769 whole entry): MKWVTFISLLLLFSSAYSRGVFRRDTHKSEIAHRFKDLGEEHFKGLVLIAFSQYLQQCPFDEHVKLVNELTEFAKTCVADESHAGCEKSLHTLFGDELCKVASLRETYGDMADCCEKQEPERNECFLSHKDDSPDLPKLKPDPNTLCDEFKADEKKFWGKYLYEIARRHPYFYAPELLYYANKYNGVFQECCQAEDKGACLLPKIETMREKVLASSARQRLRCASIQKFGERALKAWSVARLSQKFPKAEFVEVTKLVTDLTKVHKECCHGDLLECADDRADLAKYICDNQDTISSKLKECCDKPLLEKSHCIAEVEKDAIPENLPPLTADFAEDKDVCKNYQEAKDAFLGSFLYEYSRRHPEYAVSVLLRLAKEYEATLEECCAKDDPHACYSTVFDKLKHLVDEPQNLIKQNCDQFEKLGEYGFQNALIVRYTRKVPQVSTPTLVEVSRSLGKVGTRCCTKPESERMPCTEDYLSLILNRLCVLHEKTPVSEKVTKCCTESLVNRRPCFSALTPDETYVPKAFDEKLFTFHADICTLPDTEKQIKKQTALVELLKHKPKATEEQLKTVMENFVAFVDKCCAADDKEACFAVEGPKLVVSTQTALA

SMILES | growth at 1 µM [1] [%] | growth at 0.1 µM [2] [%] | growth at 10 µM [3] [%] | growth at 10 µM [5] [%] | growth at 0.01 µM [6] [%] | growth at 0.1 µM [7] [%] | growth at 10 µM [8] [%] | growth at 10 µM [9] [%] | Activity [10] [nm] | growth at 10 µM [11] [%] | growth at 0.01 µM [12] [%] | growth at 10 µM [13] [%] | growth at 100 µM [14] [%] | growth at 10 µM [15] [%] | growth at 1 µM [16] [%] | growth at 1 µM [17] [%] | growth at 0.01 µM [18] [%] | growth at 10 µM [19] [%] | growth at 0.01 µM [20] [%] | growth at 10 µM [21] [%] | also measured
Clc1ccc(-c2nc(Nc3ccc(-c4nc5ccccc5[nH]4)cc3)nc(N3CCOCC3)n2)cc1 | -80 | 102 | -83.4 | -76 | 99 | 100 | -93.6 | -92.7 | 349 | -76 | 99 | -91 | -67 | -63 | -39 | 76 | 98 | -73.9 | 103 | -94.4 | growth at 100 µM [4]: -29%; growth at 10 µM [22]: -77%; growth at 1 µM [23]: 93%; growth at 0.1 µM [24]: 92%; growth at 100 µM [25]: -44%; growth at 10 µM [26]: -85.5%; growth at 10 µM [27]: -81%
c1ccc2[nH]c(-c3ccc(Nc4nc(N5CCCCC5)nc(N5CCOCC5)n4)cc3)nc2c1 | 95 | 93 | 19.7 | -24 | 97 | 98 | -46.9 | 7.95 | 350 | -13 | 99 | 10 | -32 | 3 | 87 | 87 | 99 | -45.2 | 101 | -51.4 | growth at 100 µM [4]: 1%; growth at 10 µM [22]: 32%; growth at 1 µM [23]: 97%; growth at 0.1 µM [24]: 97%; growth at 100 µM [25]: -56%; growth at 10 µM [26]: 9.65%; growth at 10 µM [27]: 2%
c1ccc(-c2nc(Nc3ccc(-c4nc5ccccc5[nH]4)cc3)nc(N3CCOCC3)n2)cc1 | 16 | 104 | -59 | -75 | 105 | 103 | -89.4 | -76.8 | 357 | -53 | 99 | -88 | -94 | -33 | 47 | 68 | 96 | -64.5 | 104 | -76.4 | growth at 100 µM [4]: -55%; growth at 10 µM [22]: -60%; growth at 1 µM [23]: 92%; growth at 0.1 µM [24]: 78%; growth at 100 µM [25]: -69%; growth at 10 µM [26]: -81.5%; growth at 10 µM [27]: -63%
Fc1ccc(-c2nc(Nc3ccc(-c4nc5ccccc5[nH]4)cc3)nc(N3CCOCC3)n2)cc1 | 102 | 101 | 11.3 | -30 | 103 | 103 | -56.6 | 0.31 | 341 | -35 | 100 | 1 | -27 | 7 | 85 | 87 | 98 | -27.3 | 99 | -63.5 | growth at 10 µM [22]: 12%; growth at 1 µM [23]: 97%; growth at 0.1 µM [24]: 97%; growth at 100 µM [25]: -33%; growth at 10 µM [26]: 4.8%; growth at 10 µM [27]: 3%
